ChEMBL document CHEMBL1145271 (Bioorg Med Chem Lett, 2005)

Experiments:
[1] = target: T1, Kappa-type opioid receptor (Homo sapiens, UniProt P41145); assay: Activation of human Opioid receptor kappa 1 expressed in chinese hamster ovary cells to enhance [35S]GTP-gamma-S, binding compared to U50,488H; type: functional, cell-based
Outline: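 Agonist efficacy at human κ-opioid receptor, read as enhancement of [35S]GTPγS binding and expressed as % of the maximal response to U50,488H. Mean of at least three independent experiments, each run in duplicate.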

[2] = target: T1, Kappa-type opioid receptor; assay: Inhibition of [3H]diprenorphine binding to human Opioid receptor kappa 1 expressed in chinese hamster ovary cells; type: cell-based, CHO
Outline: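 Ki from inhibition of [3H]diprenorphine binding to human κ-opioid receptor. Mean of at least three independent experiments, each run in duplicate.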

[3] = target: T1, Kappa-type opioid receptor; assay: Effective concentration for activation of human Opioid receptor kappa 1 expressed in chinese hamster ovary cells to enhance [35S]GTP-gamma-S, binding; type: functional, cell-based
Outline: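 EC50 for human κ-opioid receptor activation, read as enhancement of [35S]GTPγS binding. Mean of at least three independent experiments, each run in duplicate.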

T1 sequence (P41145 whole entry): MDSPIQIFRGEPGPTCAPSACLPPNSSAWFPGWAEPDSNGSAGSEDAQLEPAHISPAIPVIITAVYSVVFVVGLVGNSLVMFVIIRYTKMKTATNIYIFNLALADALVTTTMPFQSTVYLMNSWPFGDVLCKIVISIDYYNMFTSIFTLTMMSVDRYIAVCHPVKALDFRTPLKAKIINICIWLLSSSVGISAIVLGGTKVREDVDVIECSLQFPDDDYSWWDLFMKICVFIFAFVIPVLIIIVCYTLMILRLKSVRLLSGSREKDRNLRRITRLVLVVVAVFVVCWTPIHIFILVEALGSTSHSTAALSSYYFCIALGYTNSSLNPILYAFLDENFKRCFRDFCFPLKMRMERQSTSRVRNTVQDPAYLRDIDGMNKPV

| Structure (SMILES) | Efficacy [1] | Ki [2] | EC50 [3] |
| --- | --- | --- | --- |
| COC(=O)[C@@H]1C[C@H](O)C(=O)[C@H]2[C@@]1(C)CC[C@H]1C(=O)O[C@H](c3ccoc3)C[C@]21C | 98% | – | – |
| COC(=O)[C@@H]1C[C@H](OC(=O)[C@H](C)N)C(=O)[C@H]2[C@@]1(C)CC[C@H]1C(=O)O[C@H](c3ccoc3)C[C@]21C | – | > 10000 nM | – |
| C=CCO[C@H]1C[C@@H](C(=O)OC)[C@]2(C)CCC3C(=O)O[C@H](c4ccoc4)C[C@]3(C)[C@H]2C1=O (stereo partly drawn) | 106% | 60.1 nM | 145 nM |
| CCCCO[C@H]1C[C@@H](C(=O)OC)[C@]2(C)CCC3C(=O)O[C@H](c4ccoc4)C[C@]3(C)[C@H]2C1=O (stereo partly drawn) | – | 35.8 nM | 104 nM |
| CCNC(=O)O[C@H]1C[C@@H](C(=O)OC)[C@]2(C)CC[C@H]3C(=O)O[C@H](c4ccoc4)C[C@]3(C)[C@H]2C1=O | – | 462 nM | > 1000 nM |
| COC(=O)[C@@H]1C[C@@H](N(C)C)C(=O)[C@H]2[C@@]1(C)CC[C@H]1C(=O)O[C@H](c3ccoc3)C[C@]21C | 105% | 90.9 nM | 343 nM |
| CCO[C@H]1C[C@@H](C(=O)OC)[C@]2(C)CC[C@H]3C(=O)O[C@H](c4ccoc4)C[C@]3(C)[C@H]2C1=O | 103% | – | – |
| COC(=O)[C@@H]1C[C@H](OCc2ccccc2)C(=O)[C@H]2[C@@]1(C)CCC1C(=O)O[C@H](c3ccoc3)C[C@@]12C (stereo partly drawn) | – | 75.7 nM | 161 nM |
| CNC(=O)O[C@H]1C[C@@H](C(=O)OC)[C@]2(C)CC[C@H]3C(=O)O[C@H](c4ccoc4)C[C@]3(C)[C@H]2C1=O | 81% | 83 nM | 201 nM |
| CCCO[C@H]1C[C@@H](C(=O)OC)[C@]2(C)CC[C@H]3C(=O)O[C@H](c4ccoc4)C[C@]3(C)[C@H]2C1=O [SALVINORIN A PROPYL ETHER] | 100% | 28.7 nM | 67.4 nM |
| COC(=O)[C@@H]1C[C@H](OC)C(=O)[C@H]2[C@@]1(C)CC[C@H]1C(=O)O[C@H](c3ccoc3)C[C@]21C | 98% | 220 nM | 389 nM |
| CN[C@@H]1C[C@@H](C(=O)OC)[C@]2(C)CC[C@H]3C(=O)O[C@H](c4ccoc4)C[C@]3(C)[C@H]2C1=O | – | > 10000 nM | – |
| COC(=O)[C@@H]1C[C@H](OC(=O)CN(C)C)C(=O)[C@H]2[C@@]1(C)CC[C@H]1C(=O)O[C@H](c3ccoc3)C[C@]21C | – | > 10000 nM | – |
| CCCC(=O)O[C@H]1C[C@@H](C(=O)OC)[C@]2(C)CC[C@H]3C(=O)O[C@H](c4ccoc4)C[C@]3(C)[C@H]2C1=O | 97% | 4.9 nM | 9.9 nM |
| CCN[C@@H]1C[C@@H](C(=O)OC)[C@]2(C)CC[C@H]3C(=O)O[C@H](c4ccoc4)C[C@]3(C)[C@H]2C1=O | – | 28.9 nM | 68.9 nM |
| COC(=O)[C@@H]1C[C@H](OC(N)=O)C(=O)[C@H]2[C@@]1(C)CC[C@H]1C(=O)O[C@H](c3ccoc3)C[C@]21C | 99% | 3.2 nM | 6.2 nM |
| COC(=O)[C@@H]1C[C@H](OC(=O)CNC(C)=O)C(=O)[C@H]2[C@@]1(C)CC[C@H]1C(=O)O[C@H](c3ccoc3)C[C@]21C | – | > 10000 nM | – |
| CCC(=O)O[C@H]1C[C@@H](C(=O)OC)[C@]2(C)CC[C@H]3C(=O)O[C@H](c4ccoc4)C[C@]3(C)[C@H]2C1=O | 94% | 7.2 nM | 20.4 nM |
